Blank lines part the entries; values can stand above or below the molecule they belong to.
Assays:
[1] = Antiproliferative activity against human Hep3B cells at 1.23 ug/ml for 24 hrs by MTT assay; assay type: functional, Hep 3B2
Procedure, shortened: (§1)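 HEP-3B or A-375 cells were grown in DMEM with 10% FBS, 5% HBSS, penicillin, streptomycin and amphotericin B at 37 C and 5% CO2. Cells were seeded at 2 × 10^4 per well and preincubated for 24 h. They were then exposed to ten 1:3 serial dilutions from a top concentration of 100, made from 2% DMSO stocks. MTT was added for 3 h, formazan was dissolved in DMSO, and A550 was read. Wells were run in triplicate across three independent experiments. IC50 came from dose-response curves.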

[2] = Antiproliferative activity against human Hep3B cells at 0.01 ug/ml for 24 hrs by MTT assay; assay type: functional, Hep 3B2; procedure, shortened: as §1
[3] = Antiproliferative activity against human Hep3B cells at 0.05 ug/ml for 24 hrs by MTT assay; assay type: functional, Hep 3B2; procedure, shortened: as §1
A-375 [4] = test: Antiproliferative activity against human A375 cells at 0.01 ug/ml for 24 hrs by MTT assay; assay type: functional; settings: A-375, 24 h; procedure, shortened: as §1
A-375 [5] = test: Antiproliferative activity against human A375 cells at 100 ug/ml for 24 hrs by MTT assay; assay type: functional; settings: A-375, 24 h; procedure, shortened: as §1
A-375 [6] = test: Antiproliferative activity against human A375 cells at 3.7 ug/ml for 24 hrs by MTT assay; assay type: functional; settings: A-375, 24 h; procedure, shortened: as §1
[7] = Antiproliferative activity against human Hep3B cells at 0.14 ug/ml for 24 hrs by MTT assay; assay type: functional, Hep 3B2; procedure, shortened: as §1
[8] = Antiproliferative activity against human Hep3B cells at 0.02 ug/ml for 24 hrs by MTT assay; assay type: functional, Hep 3B2; procedure, shortened: as §1
A-375 [9] = test: Antiproliferative activity against human A375 cells at 33.33 ug/ml for 24 hrs by MTT assay; assay type: functional; settings: A-375, 24 h; procedure, shortened: as §1
HEP-3B (human hepatoma) = test: Antiproliferative activity against human Hep3B cells for 24 hrs by MTT assay
A-375 (human melanoma) = test: Antiproliferative activity against human A375 cells for 24 hrs by MTT assay; settings: A-375, 24 h
A-375 [10] = test: Antiproliferative activity against human A375 cells at 11.11 ug/ml for 24 hrs by MTT assay; assay type: functional; settings: A-375, 24 h; procedure, shortened: as §1
[11] = Retention time of compound by HPLC analysis; assay type: physicochemical
A-375 [12] = test: Antiproliferative activity against human A375 cells at 0.02 ug/ml for 24 hrs by MTT assay; assay type: functional; settings: A-375, 24 h; procedure, shortened: as §1
[13] = Antiproliferative activity against human Hep3B cells at 0.41 ug/ml for 24 hrs by MTT assay; assay type: functional, Hep 3B2; procedure, shortened: as §1
A-375 [14] = test: Antiproliferative activity against human A375 cells at 0.14 ug/ml for 24 hrs by MTT assay; assay type: functional; settings: A-375, 24 h; procedure, shortened: as §1
[15] = Antiproliferative activity against human Hep3B cells at 3.7 ug/ml for 24 hrs by MTT assay; assay type: functional, Hep 3B2; procedure, shortened: as §1
[16] = Antiproliferative activity against human Hep3B cells at 33.33 ug/ml for 24 hrs by MTT assay; assay type: functional, Hep 3B2; procedure, shortened: as §1
A-375 [17] = test: Antiproliferative activity against human A375 cells at 1.23 ug/ml for 24 hrs by MTT assay; assay type: functional; settings: A-375, 24 h; procedure, shortened: as §1
A-375 [18] = test: Antiproliferative activity against human A375 cells at 0.41 ug/ml for 24 hrs by MTT assay; assay type: functional; settings: A-375, 24 h; procedure, shortened: as §1
[19] = Antiproliferative activity against human Hep3B cells at 11.11 ug/ml for 24 hrs by MTT assay; assay type: functional, Hep 3B2; procedure, shortened: as §1
[20] = Antiproliferative activity against human Hep3B cells at 100 ug/ml for 24 hrs by MTT assay; assay type: functional, Hep 3B2; procedure, shortened: as §1
A-375 [21] = test: Antiproliferative activity against human A375 cells at 0.05 ug/ml for 24 hrs by MTT assay; assay type: functional; settings: A-375, 24 h; procedure, shortened: as §1

IC50 (HEP-3B (human hepatoma)): 90.5 µM | IC50 (A-375 (human melanoma)): > 100 µM | Retention_time [11]: 8.8 min
Structure (SMILES): Cc1ccc2nc(C(=O)Nc3c(F)cc(-c4cccc(F)c4)cc3F)c(C)c(O)c2c1
inhibition at 1.23 µg/mL [1]: 11.2% | inhibition at 0.01 µg/mL [2]: 0.22% | inhibition at 0.05 µg/mL [3]: 1.52% | inhibition at 0.01 µg/mL (A-375 [4]): 0.1% | inhibition at 100 µg/mL (A-375 [5]): 56.4% | inhibition at 3.7 µg/mL (A-375 [6]): 16.2% | inhibition at 0.14 µg/mL [7]: 2.34% | inhibition at 0.02 µg/mL [8]: 0.98% | inhibition at 33.33 µg/mL (A-375 [9]): 26.5% | inhibition at 11.11 µg/mL (A-375 [10]): 17.9% | inhibition at 0.02 µg/mL (A-375 [12]): 0.38% | inhibition at 0.41 µg/mL [13]: 5.25% | inhibition at 0.14 µg/mL (A-375 [14]): 1.06% | inhibition at 3.7 µg/mL [15]: 19.2% | inhibition at 33.33 µg/mL [16]: 37.3% | inhibition at 1.23 µg/mL (A-375 [17]): 3.04% | inhibition at 0.41 µg/mL (A-375 [18]): 1.35% | inhibition at 11.11 µg/mL [19]: 25.5% | inhibition at 100 µg/mL [20]: 68.3% | inhibition at 0.05 µg/mL (A-375 [21]): 0.96%

IC50 (HEP-3B (human hepatoma)): 57.8 µM | IC50 (A-375 (human melanoma)): 16.9 µM | Retention_time [11]: 6.8 min
Structure (SMILES): CCc1ccc2nc(C(=O)Nc3c(F)cc(-c4cccc(F)c4)cc3F)c(C)c(C(=O)O)c2c1
inhibition at 1.23 µg/mL [1]: 4.52% | inhibition at 0.01 µg/mL [2]: -0.25% | inhibition at 0.05 µg/mL [3]: 0% | inhibition at 0.01 µg/mL (A-375 [4]): -0.45% | inhibition at 100 µg/mL (A-375 [5]): 71.3% | inhibition at 3.7 µg/mL (A-375 [6]): 26.7% | inhibition at 0.14 µg/mL [7]: 0.68% | inhibition at 0.02 µg/mL [8]: -0.05% | inhibition at 33.33 µg/mL (A-375 [9]): 47.1% | inhibition at 11.11 µg/mL (A-375 [10]): 38.9% | inhibition at 0.02 µg/mL (A-375 [12]): -0.12% | inhibition at 0.41 µg/mL [13]: 1.68% | inhibition at 0.14 µg/mL (A-375 [14]): 2.45% | inhibition at 3.7 µg/mL [15]: 15.2% | inhibition at 33.33 µg/mL [16]: 36.2% | inhibition at 1.23 µg/mL (A-375 [17]): 17.7% | inhibition at 0.41 µg/mL (A-375 [18]): 6.12% | inhibition at 11.11 µg/mL [19]: 27.2% | inhibition at 100 µg/mL [20]: 64.3% | inhibition at 0.05 µg/mL (A-375 [21]): 0.95%

IC50 (HEP-3B (human hepatoma)): 6.35 µM | IC50 (A-375 (human melanoma)): 13.2 µM
Structure (SMILES): COc1cccc2c1C(=O)c1c(O)c3c(c(O)c1C2=O)C[C@@](O)(C(=O)CO)C[C@@H]3O[C@H]1C[C@H](N)[C@H](O)[C@H](C)O1 [DOXORUBICIN]
inhibition at 1.23 µg/mL [1]: 18.4% | inhibition at 0.01 µg/mL [2]: 0.25% | inhibition at 0.05 µg/mL [3]: 1.56% | inhibition at 0.01 µg/mL (A-375 [4]): -35.6% | inhibition at 100 µg/mL (A-375 [5]): 88.4% | inhibition at 3.7 µg/mL (A-375 [6]): 11.6% | inhibition at 0.14 µg/mL [7]: 3.35% | inhibition at 0.02 µg/mL [8]: 0.95% | inhibition at 33.33 µg/mL (A-375 [9]): 69.9% | inhibition at 11.11 µg/mL (A-375 [10]): 50.6% | inhibition at 0.02 µg/mL (A-375 [12]): 30.2% | inhibition at 0.41 µg/mL [13]: 11.4% | inhibition at 0.14 µg/mL (A-375 [14]): -18.5% | inhibition at 3.7 µg/mL [15]: 24.2% | inhibition at 33.33 µg/mL [16]: 32.3% | inhibition at 1.23 µg/mL (A-375 [17]): -10.3% | inhibition at 0.41 µg/mL (A-375 [18]): -12.5% | inhibition at 11.11 µg/mL [19]: 30.1% | inhibition at 100 µg/mL [20]: 76.3% | inhibition at 0.05 µg/mL (A-375 [21]): -27.6%

Structure (SMILES): Cc1c(-c2ccc(-c3ccccc3F)cc2)nc2ccc(F)cc2c1C(=O)O [BREQUINAR SODIUM]
inhibition at 1.23 µg/mL [1]: 21.4% | inhibition at 0.01 µg/mL [2]: 0.23% | inhibition at 0.05 µg/mL [3]: 2.05% | inhibition at 0.01 µg/mL (A-375 [4]): 0.18% | inhibition at 100 µg/mL (A-375 [5]): 74.6% | inhibition at 3.7 µg/mL (A-375 [6]): 33.2% | inhibition at 0.14 µg/mL [7]: 4.52% | inhibition at 0.02 µg/mL [8]: 0.65% | inhibition at 33.33 µg/mL (A-375 [9]): 59.7% | IC50 (HEP-3B (human hepatoma)): 8.1 µM | IC50 (A-375 (human melanoma)): 10.2 µM | inhibition at 11.11 µg/mL (A-375 [10]): 46.6% | inhibition at 0.02 µg/mL (A-375 [12]): 1.02% | inhibition at 0.41 µg/mL [13]: 15.3% | inhibition at 0.14 µg/mL (A-375 [14]): 3.48% | inhibition at 3.7 µg/mL [15]: 34.2% | inhibition at 33.33 µg/mL [16]: 52.3% | inhibition at 1.23 µg/mL (A-375 [17]): 26.3% | inhibition at 0.41 µg/mL (A-375 [18]): 18.4% | inhibition at 11.11 µg/mL [19]: 46% | inhibition at 100 µg/mL [20]: 68.3% | inhibition at 0.05 µg/mL (A-375 [21]): 2.65%

Reference: ChEMBL document CHEMBL3286357, “Design, synthesis and pharmacological evaluation of novel substituted quinoline-2-carboxamide derivatives as human dihydroorotate dehydrogenase (hDHODH) inhibitors and anticancer agents” (Eur J Med Chem, 2014)
